This note sets out measurements from the array DNA melting data of Ke et al. (doi:10.1101/2024.01.08.574731).

Data set [1] can be described thus: folding enthalpy; higher = less favourable; fluorescence melt of hairpins on a sequencing array, two-state fit. Conditions: sodium 0.088 M. Summed up: (§1)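 Cy3 signals were normalised both to pre-quench Cy3 and to control constructs. They came from library hairpins carrying annealed Cy3 and quencher oligos on a sequenced MiSeq flow cell, imaged in 50 mM Na-HEPES pH 8.0, 25 mM NaCl, in 2.5 °C steps up to 60 °C. Bootstrapped two-state fits gave melting temperature and folding enthalpy, and four replicates were combined by inverse variance. Fitted temperatures were then raised by 9.35 °C to match UV melts.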

Data set [2] is described as follows: melting temperature; fluorescence melt of hairpins on a sequencing array, two-state fit, raised by 9.35 °C to match UV melts. Conditions: sodium 0.088 M. The procedure, abridged: as §1

GACTGCGAAAGCACGTC ((((((....))).))): the folding enthalpy in data set [1] was -15.8 kcal/mol. Also, in data set [2], the Tm amounted to 56.4 °C.

For the sequence ACGTTGAAAAACGT (((((....))))), the folding enthalpy in data set [1] was -20.2 kcal/mol. In addition, the Tm in data set [2] came out at 47.1 °C.

With GATCATCGCAATGATC ((((((....)))))), the folding enthalpy in data set [1] is -39.1 kcal/mol. Further, the Tm in data set [2] came to 48.3 °C.

GCACGCGAAAGCGTCTGC ((((((....)))..))): the folding enthalpy in data set [1] is -11.1 kcal/mol. Also, the Tm in data set [2] stood at 47.4 °C.

Consider GAGGTTCCGAAAGGACTC (((..(((....)))))), for which the folding enthalpy in data set [1] was -14.9 kcal/mol. The Tm in data set [2] worked out at 31.6 °C.

As to GGTTCCGAAAGGACAACC ((((((....)))..))), in data set [1], the folding enthalpy was -19.9 kcal/mol. In addition, the Tm in data set [2] stood at 36.7 °C.

On to GGCAAAGGAAACTCTGCC ((((.((....)).)))), for which, in data set [1], the folding enthalpy was -32.1 kcal/mol. For the same sequence, the Tm in data set [2] stood at 36.2 °C.

Consider GCGGAGCGAAAGCTTGGC ((..(((....)))..)), for which, in data set [1], the folding enthalpy is -13.5 kcal/mol. Also, the Tm in data set [2] was 39.4 °C.

For GTAGCCGAAAGGCTATAC ((((((....)))..))), the folding enthalpy in data set [1] is -10.2 kcal/mol. Further, the Tm in data set [2] is 47.1 °C.

On to GGCAGCGAAAGCTGAGCC ((((((....)))..))), for which the folding enthalpy in data set [1] was -14.1 kcal/mol. Besides, the Tm in data set [2] was 51.9 °C.

As for GGTCCGGGAAACCGGATC (.(((((....))))).), the folding enthalpy in data set [1] was -24 kcal/mol. Moreover, the Tm in data set [2] amounted to 58.9 °C.

Regarding GGCTGCGAAAGCACGCC ((((((....))).))), in data set [1], the folding enthalpy was -29.6 kcal/mol. In addition, the Tm in data set [2] is 65.2 °C.

Regarding GCATGAGGAAACCCATGC (((((.(....).))))), the folding enthalpy in data set [1] is -36.8 kcal/mol. Also, in data set [2], the Tm was determined as 48.6 °C.

Take GATATCGGAAACGACATC (((.(((....))).))): the folding enthalpy in data set [1] is -27.9 kcal/mol. The Tm in data set [2] was determined as 32.7 °C.

Consider GGTGCAGGAAACCACACC ((((..(....)..)))), for which the folding enthalpy in data set [1] was -21.4 kcal/mol. Moreover, the Tm in data set [2] was 34.9 °C.

As for GTGCCGACGAAAGTCCAC (((..(((....)))))), the folding enthalpy in data set [1] is -8.42 kcal/mol. Moreover, the Tm in data set [2] was found to be 53.8 °C.

As to CGTGCGGAAACGCGACG ((((((....))).))), the folding enthalpy in data set [1] is -23.5 kcal/mol. The Tm in data set [2] turned out to be 55.1 °C.

Consider GAGACCGAAAGGTTACTC ((((((....)))..))), for which the folding enthalpy in data set [1] is -12.8 kcal/mol. For the same sequence, the Tm in data set [2] amounted to 34.8 °C.

With GACTACCGAAAGGTGTC (((.(((....)))))), the folding enthalpy in data set [1] is -21.6 kcal/mol. For the same sequence, the Tm in data set [2] is 49.6 °C.

For GACTTGGAAACAAGTC ((((((....)))))), the folding enthalpy in data set [1] was -38.5 kcal/mol. In addition, the Tm in data set [2] was determined as 54.2 °C.

For GATAGGGGAAACCCTGTC ((.((((....)))).)), the folding enthalpy in data set [1] is -25.4 kcal/mol. For the same sequence, the Tm in data set [2] was 43.7 °C.

In the case of GCGATTTTTCGC ((((....)))), the folding enthalpy in data set [1] is -27.2 kcal/mol. In addition, the Tm in data set [2] was found to be 53.1 °C.

For GATCATCAATATGATC ((((((....)))))), the folding enthalpy in data set [1] was -35 kcal/mol. Besides, the Tm in data set [2] was found to be 45 °C.

Take GCGTTGCGAAAGCCTCGC (((..((....))..))): in data set [1], the folding enthalpy was -18.5 kcal/mol. The Tm in data set [2] is 58.1 °C.

As for GGAGGCGAAAGCCCATCC ((((((....)))..))), the folding enthalpy in data set [1] was -9.1 kcal/mol. The Tm in data set [2] amounted to 31.3 °C.

Consider CCTGTGAAAACAGG (((((....))))), for which the folding enthalpy in data set [1] was -17 kcal/mol. Besides, in data set [2], the Tm was determined as 51.6 °C.

Turning to GGGATACGAAAGTACCC (((.(((....)))))), the folding enthalpy in data set [1] is -27.4 kcal/mol. For the same sequence, the Tm in data set [2] turned out to be 51.2 °C.

As for GTAGCTGGAAACAGCTAC (((((((....))))))), the folding enthalpy in data set [1] was -39 kcal/mol. In addition, the Tm in data set [2] came to 66 °C.

For CGATCGGAAACGATTTCG ((((((....)))..))), the folding enthalpy in data set [1] is -20.4 kcal/mol. For the same sequence, in data set [2], the Tm was 30.2 °C.

For GATCGGGCTACCGATC ((((((....)))))), the folding enthalpy in data set [1] is -36.7 kcal/mol. Further, the Tm in data set [2] was 67.7 °C.

For the sequence GGTACAGGAAACTGCACC (((.(((....))).))), the folding enthalpy in data set [1] was -32.5 kcal/mol. Moreover, the Tm in data set [2] was 44.2 °C.

For GGTCGGCGAAAGCCAACC (((.(((....))).))), in data set [1], the folding enthalpy is -21 kcal/mol. Besides, the Tm in data set [2] was 55.3 °C.

As to GATCTGGAACAGATC ((((((...)))))), the folding enthalpy in data set [1] is -37.7 kcal/mol. Further, the Tm in data set [2] came to 58.8 °C.

GACGACCGAAAGGTAGTC (((.(((....))).))): the folding enthalpy in data set [1] is -38.6 kcal/mol. For the same sequence, the Tm in data set [2] was determined as 57.7 °C.

On to GGTGGTGGAAACATCGCC ((.(.((....)).).)), for which the folding enthalpy in data set [1] is -27.4 kcal/mol. For the same sequence, the Tm in data set [2] was found to be 44.6 °C.

Take GGAGTAGGAAACCACTCC (((((.(....).))))): the folding enthalpy in data set [1] was -28.3 kcal/mol. In data set [2], the Tm amounted to 42.6 °C.

For GCTTTCGAAAGAAGAGC ((((((....))).))), the folding enthalpy in data set [1] was -17.5 kcal/mol. In addition, the Tm in data set [2] came out at 37.3 °C.
